The text below walks through data of ChEMBL document CHEMBL1127405, “Synthesis and antitumor evaluation of bis[(pivaloyloxy)methyl] 2'-deoxy-5-fluorouridine 5'-monophosphate (FdUMP): a strategy to introduce nucleotides into cells” (J Med Chem, 1994).

The subject of experiment [1] is CHO. Briefly: The minimun drug concentration that gives rise to colonies containing fewer than 50 cells after incubation at 37 degree C against chinese hamster ovary cells. The format is functional, cell-based. The following applies: Cricetulus griseus. The essentials: (§1)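 About 200 cells per dish were grown as clones in drug at 0, 0.5, 1.5, 5, 10, 50 or 100 μM for 7 d at 37 °C in humidified CO2. Colonies were fixed with 10% formaldehyde and stained with 0.1% crystal violet. The value is the lowest tested concentration giving colonies of fewer than 50 cells.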

Experiment [2] has as its system Mus musculus. Briefly: The compound was tested for mean survival time for 15 mice implanted Intraperitoneally with P-388/0 Leukemia cell line at 360 mg/kg. It counts as functional. The following applies: route intraperitoneal. The essentials: (§2)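 P-388/0 or P-388/FU cells (1×10^6) implanted ip into male BDF1 mice on day 0. Dosing was ip, daily for 5 consecutive days beginning 24 h later, in saline or Emulphor 620 vehicle. Six mice per treated group. Animals followed to death and median survival time recorded in days. The control group had 15 mice.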

Experiment [3] has as its system Mus musculus. The experiment can be described thus: The compound was tested for change in weight for mice implanted intraperitoneally with P-388/FU Leukemia cell line at 240 mg/kg. The format is functional. The following applies: route intraperitoneal. The essentials: (§3)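 Male BDF1 mice inoculated ip on day 0 with 1 × 10^6 leukemia cells (six mice per group, average weight 22 g). Dosing ip once daily for 5 consecutive days starting 24 h after implantation. Fluoropyrimidine references in 0.9% saline; prodrugs formulated with Emulphor 620; vehicle controls 0.2 mL. Percent body weight change recorded per group.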

Experiment [4] concerns Mus musculus. Briefly: The compound was tested for mean survival time for 15 mice implanted Intraperitoneally with P-388/0 Leukemia cell line at 240 mg/kg. It counts as functional. The settings on record: route intraperitoneal. The essentials:
as §2

The subject of experiment [5] is Mus musculus. The experiment can be described thus: The compound was tested for change in weight for mice implanted intraperitoneally with P-388/0 Leukemia cell line at 360 mg/kg. It counts as functional. The following applies: route intraperitoneal. The essentials:
as §3

Experiment [6] deals with Mus musculus. The experiment can be described thus: The compound was tested for increase in life span for mice implanted intraperitoneally with P-388/0 Leukemia cell line at 240 mg/kg. The following applies: P388, ip, route intraperitoneal. It counts as functional. The essentials: (§4)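 Male BDF1 mice, six per group, implanted ip with 1×10^6 P-388/0 or P-388/FU cells on day 0. Dosed ip daily for 5 days from 24 h post-implant, in saline or Emulphor 620 vehicle. Mice observed until death. %ILS = (T/C − 1)×100, from median survival of treated mice (T) versus saline-treated controls (C).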

In experiment [7] the test system is CHO. Briefly: The minimun drug concentration that gives rise to colonies containing fewer than 50 cells after incubation at 37 degree C against chinese hamster ovary cells 20 fold resistant to fluoroudine. It counts as functional, cell-based. The following applies: Cricetulus griseus. The essentials:
as §1

Experiment [8] has as its system Mus musculus. Briefly: The compound was tested for change in weight for mice implanted intraperitoneally with P-388/0 Leukemia cell line at 160 mg/kg. The following applies: route intraperitoneal. The format is functional. The essentials: as §3
The subject of experiment [9] is Mus musculus. The experiment can be described thus: The compound was tested for mean survival time for 15 mice implanted Intraperitoneally with P-388/FU Leukemia cell line at 240 mg/kg. The settings on record: route intraperitoneal. It counts as functional. The essentials: as §2
Experiment [10] relates to Mus musculus. Briefly: The compound was tested for increase in life span for mice implanted intraperitoneally with P-388/0 Leukemia cell line at 160 mg/kg. It counts as functional. The following applies: P388, ip, route intraperitoneal. The essentials: as §4
The subject of experiment [11] is Mus musculus. The experiment can be described thus: The compound was tested for change in weight for mice implanted intraperitoneally with P-388/FU Leukemia cell line at 160 mg/kg. The format is functional. The following applies: route intraperitoneal. The essentials:
as §3

In experiment [12] the test system is Mus musculus. The experiment can be described thus: The compound was tested for increase in life span for mice implanted intraperitoneally with P-388/0 Leukemia cell line at 360 mg/kg. The format is functional. The following applies: P388, ip, route intraperitoneal. The essentials: as §4
In experiment [13] the test system is Mus musculus. Briefly: The compound was tested for mean survival time for 15 mice implanted Intraperitoneally with P-388/FU Leukemia cell line at 360 mg/kg. The format is functional. The settings on record: route intraperitoneal. The essentials:
as §2

Experiment [14] relates to Mus musculus. Briefly: The compound was tested for change in weight for mice implanted intraperitoneally with P-388/FU Leukemia cell line at 360 mg/kg. It counts as functional. The settings on record: route intraperitoneal. The essentials:
as §3

For experiment [15], the system named is Mus musculus. The experiment can be described thus: The compound was tested for change in weight for mice implanted intraperitoneally with P-388/0 Leukemia cell line at 240 mg/kg. The format is functional. The following applies: route intraperitoneal. The essentials: as §3
Experiment [16] has as its system Mus musculus. The experiment can be described thus: The compound was tested for increase in life span for mice implanted intraperitoneally with P-388/FU Leukemia cell line at 160 mg/kg. The format is functional. The following applies: P388, ip, route intraperitoneal. The essentials:
as §4

Experiment [17] has as its system Mus musculus. The experiment can be described thus: The compound was tested for increase in life span for mice implanted intraperitoneally with P-388/FU Leukemia cell line at 240 mg/kg. It counts as functional. The settings on record: P388, ip, route intraperitoneal. The essentials: as §4
Experiment [18] deals with Mus musculus. Briefly: The compound was tested for increase in life span for mice implanted intraperitoneally with P-388/FU Leukemia cell line at 360 mg/kg. It counts as functional. The settings on record: P388, ip, route intraperitoneal. The essentials:
as §4

For experiment [19], the system named is Mus musculus. Briefly: The compound was tested for mean survival time for 15 mice implanted Intraperitoneally with P-388/FU Leukemia cell line at 160 mg/kg. It counts as functional. The following applies: route intraperitoneal. The essentials:
as §2

Experiment [20] concerns Mus musculus. The experiment can be described thus: The compound was tested for mean survival time for 15 mice implanted Intraperitoneally with P-388/0 Leukemia cell line at 160 mg/kg. It counts as functional. The following applies: route intraperitoneal. The essentials:
as §2

pIC50: −log10 of the molar value.

By pIC50 is commonly meant −log10 of the IC50, conventionally taken in molar units. Lower therefore signals a large IC50. By ILS is commonly meant how much longer treated animals lived than controls. Read a low ILS as a small benefit in survival. Consider `CC(=O)O[C@H]1C[C@H](n2cc(F)c(=O)[nH]c2=O)O[C@@H]1COP(=O)(OCOC(=O)C(C)(C)C)OCOC(=O)C(C)(C)C`, for which the pIC50 with CHO [1] and in the experiment with CHO [7] was 5.30 in each case. Further, the MST in the experiment on Mus musculus [2] worked out at 20 days; in the experiment with Mus musculus [4], 16 days; in the experiment with Mus musculus [9], 16 days; in the experiment on Mus musculus [13] it was 16 days; with Mus musculus [19] it was 15 days; in the experiment on Mus musculus [20], 15 days. Also, the Weight change was -12% in the experiment on Mus musculus [3]; -15% with Mus musculus [5]; -9% in the experiment with Mus musculus [8]; -9% in the experiment with Mus musculus [11]; -13% in the experiment on Mus musculus [14]; -15% in the experiment with Mus musculus [15]. The ILS at 240 mg/kg in the experiment on Mus musculus [6] and with Mus musculus [17] was 45% throughout. The increase in lifespan (ILS) at 160 mg/kg in the experiment on Mus musculus [10] and in the experiment with Mus musculus [16] was 36% throughout. In addition, the increase in lifespan (ILS) at 360 mg/kg was 82% in the experiment with Mus musculus [12] and 45% in the experiment with Mus musculus [18].
